Assay results taken from ChEMBL document CHEMBL1828568, “Novel imaging agents for β-amyloid plaque based on the N-benzoylindole core” (Bioorg Med Chem Lett, 2011).

Legend:
[1] = Displacement of [125I]TZDM from amyloid beta (1 to 40) aggregates after 2 hrs by gamma counting
How it was run: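 Competition binding against [125I]TZDM as radiolabeled standard, using Aβ1–40 aggregates; run in triplicate, results as mean ± SD.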

[2] = Binding affinity to amyloid beta fibrils
How it was run: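 Competitive binding to Aβ1–40 aggregates, with [125I]TZDM as the radiolabeled reference ligand displaced by unlabeled test compound. Run in triplicate and reported as mean ± SD.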

O=C(/C=C/c1ccccc1)n1ccc2cc(O)ccc21
Ki [1]: 21.6 nM

COc1ccc(/C=C/C(=O)n2ccc3cc(OC)ccc32)cc1
Ki [1]: 60.8 nM

CC(C)Cc1ccc([C@H](C)C(=O)O)cc1 [DEXIBUPROFEN]
Ki [2]: 44.4 nM

Cc1ccc2c(ccn2C(=O)/C=C/c2ccccc2)c1
Ki [1]: 128 nM

COc1ccc(/C=C/C(=O)n2ccc3ccccc32)cc1
Ki [1]: 27.3 nM
